This note sets out measurements from ChEMBL document CHEMBL1157608, “The discovery of 4-{1-[({2,5-dimethyl-4-[4-(trifluoromethyl)benzyl]-3-thienyl}carbonyl)amino]cyclopropyl}benzoic acid (MK-2894), a potent and selective prostaglandin E2 subtype 4 receptor antagonist” (J Med Chem, 2010).

Calls of active or inactive are those of the source. The rule behind the calls is not given here.

Data set [1] addresses Prostaglandin E2 receptor EP2 subtype (Homo sapiens, UniProt P43116). Nature of the data set: Displacement of [3H]PGE2 from human EP2 receptor expressed in HEK293-EBNA cells by scintillation counting. It counts as cell-based. Summed up: (§1)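 Radioligand binding on membranes from HEK 293(EBNA) clonal lines overexpressing each prostanoid receptor, using the respective 3H-prostaglandin or thromboxane ligand; EP4 binding also run with 10% human serum; Ki as means of at least three experiments (rEP2, rEP3 n = 1).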

For data set [2], the target named is T1, Prostaglandin E2 receptor EP3 subtype (Homo sapiens, UniProt P43115).
T1 sequence (P43115 whole entry): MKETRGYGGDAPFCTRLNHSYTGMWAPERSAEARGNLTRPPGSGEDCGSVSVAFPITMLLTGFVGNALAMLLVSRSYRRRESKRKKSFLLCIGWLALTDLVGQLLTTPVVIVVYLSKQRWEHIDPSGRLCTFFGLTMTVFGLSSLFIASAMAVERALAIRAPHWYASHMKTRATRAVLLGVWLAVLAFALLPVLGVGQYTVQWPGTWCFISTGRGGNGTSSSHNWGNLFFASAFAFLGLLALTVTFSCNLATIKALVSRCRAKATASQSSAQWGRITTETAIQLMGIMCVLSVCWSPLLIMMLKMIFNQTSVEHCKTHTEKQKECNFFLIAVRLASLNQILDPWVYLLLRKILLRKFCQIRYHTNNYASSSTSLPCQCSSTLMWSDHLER
Nature of the data set: Displacement of [3H]PGE2 from human EP3 receptor expressed in HEK293-EBNA cells by scintillation counting. The class given is cell-based. The method, boiled down: as §1

Data set [3] concerns the target Prostacyclin receptor (Homo sapiens, UniProt P43119). Nature of the data set: Displacement of [3H]iloprost from human IP receptor expressed in HEK293-EBNA cells by scintillation counting. It counts as cell-based. The method, boiled down: as §1
Data set [4] addresses T2, Thromboxane A2 receptor (Homo sapiens, UniProt P21731).
T2 sequence (P21731 whole entry): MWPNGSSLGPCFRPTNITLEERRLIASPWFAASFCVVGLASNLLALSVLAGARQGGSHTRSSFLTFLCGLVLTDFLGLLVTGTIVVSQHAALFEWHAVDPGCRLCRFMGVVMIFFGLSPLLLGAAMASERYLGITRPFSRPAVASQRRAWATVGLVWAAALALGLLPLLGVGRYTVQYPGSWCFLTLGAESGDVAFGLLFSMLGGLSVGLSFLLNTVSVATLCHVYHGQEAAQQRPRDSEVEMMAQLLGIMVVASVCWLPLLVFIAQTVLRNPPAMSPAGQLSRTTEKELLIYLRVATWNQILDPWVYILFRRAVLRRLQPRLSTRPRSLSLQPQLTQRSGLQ
Nature of the data set: Displacement of [3H]SQ29548 from human TP receptor expressed in HEK293-EBNA cells by scintillation counting. The class given is cell-based. Summed up: as §1

Data set [5] addresses T3, Prostaglandin E2 receptor EP4 subtype (Homo sapiens, UniProt P35408). Nature of the data set: Antagonist activity at human EP4 receptor expressed in HEK293 cells assessed as inhibition of PGE2-induced cAMP accumulation by scintillation proximity assay. The class given is functional, cell-based. Summed up: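 HEK 293 cells; inhibition of PGE2-induced cAMP accumulation measured, with and without 10% human serum; means of at least three experiments.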

The target in data set [6] is T4, Prostaglandin E2 receptor EP1 subtype (Rattus norvegicus, UniProt P70597).
T4 sequence (P70597 whole entry): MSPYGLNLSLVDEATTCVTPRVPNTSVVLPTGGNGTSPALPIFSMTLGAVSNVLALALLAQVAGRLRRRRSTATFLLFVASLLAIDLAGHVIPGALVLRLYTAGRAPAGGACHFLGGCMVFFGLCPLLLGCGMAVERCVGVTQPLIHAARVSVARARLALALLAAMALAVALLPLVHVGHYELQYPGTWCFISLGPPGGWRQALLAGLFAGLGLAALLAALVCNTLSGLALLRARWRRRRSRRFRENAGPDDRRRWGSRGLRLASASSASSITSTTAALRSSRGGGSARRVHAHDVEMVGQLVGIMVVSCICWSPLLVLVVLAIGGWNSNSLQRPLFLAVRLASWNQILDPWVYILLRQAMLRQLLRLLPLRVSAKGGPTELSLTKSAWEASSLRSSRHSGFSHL
Nature of the data set: Displacement of [3H]PGE2 from rat EP1 receptor expressed in HEK293-EBNA cells by scintillation counting. It counts as cell-based. The method, boiled down:
as §1

In data set [7] the target is Prostaglandin E2 receptor EP2 subtype (Rattus norvegicus, UniProt Q62928). Nature of the data set: Displacement of [3H]PGE2 from rat EP2 receptor expressed in HEK293-EBNA cells by scintillation counting. It counts as cell-based. The method, boiled down: as §1
Chain of Prostaglandin E2 receptor EP2 subtype (Rattus norvegicus, UniProt Q62928) (Q62928 whole entry): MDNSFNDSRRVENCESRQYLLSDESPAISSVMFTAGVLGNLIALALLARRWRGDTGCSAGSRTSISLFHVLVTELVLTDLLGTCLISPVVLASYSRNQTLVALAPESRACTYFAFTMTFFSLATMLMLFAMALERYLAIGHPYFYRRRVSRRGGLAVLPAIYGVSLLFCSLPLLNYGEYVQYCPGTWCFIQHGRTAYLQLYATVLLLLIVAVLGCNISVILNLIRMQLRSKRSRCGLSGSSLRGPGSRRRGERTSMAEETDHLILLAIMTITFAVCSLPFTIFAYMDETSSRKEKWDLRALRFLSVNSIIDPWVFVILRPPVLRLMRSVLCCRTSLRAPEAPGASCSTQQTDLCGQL
Data set [8] has as its target T5, Prostaglandin E2 receptor EP3 subtype (Rattus norvegicus, UniProt P34980).
T5 sequence (P34980 whole entry): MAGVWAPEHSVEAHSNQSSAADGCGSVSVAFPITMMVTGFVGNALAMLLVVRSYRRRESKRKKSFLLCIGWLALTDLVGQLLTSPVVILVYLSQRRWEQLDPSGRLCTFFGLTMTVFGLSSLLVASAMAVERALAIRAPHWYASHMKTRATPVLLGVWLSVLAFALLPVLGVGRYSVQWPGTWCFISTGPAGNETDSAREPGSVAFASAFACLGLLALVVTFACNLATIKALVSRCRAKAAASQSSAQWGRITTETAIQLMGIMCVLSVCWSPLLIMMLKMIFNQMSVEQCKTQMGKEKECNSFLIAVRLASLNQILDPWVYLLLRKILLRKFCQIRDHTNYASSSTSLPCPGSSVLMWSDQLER
Nature of the data set: Displacement of [3H]PGE2 from rat EP3 receptor expressed in HEK293-EBNA cells by scintillation counting. It counts as cell-based. The method, boiled down:
as §1

The target of data set [9] is T3, Prostaglandin E2 receptor EP4 subtype. Nature of the data set: Activity at EP4 receptor in human whole blood assessed as blockade of inhibition of TNF-alpha-induced IP10 release. The class given is functional, tissue-based. The method, boiled down:
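Human whole blood; TNF-alpha-stimulated IP-10 release, suppressed by the selective EP4 agonist L-902688 (used in place of PGE2); antagonism measured as reversal of that suppression; IC50.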

The species named for data set [10] is Rattus norvegicus. Nature of the data set: Analgesic activity against complete Freund's adjuvant-induced Sprague-Dawley rat inflammatory pain assessed as inhibition of chronic paw swelling at plasma concentration of 4 nM after 24 hrs. The class given is functional, organism-based. Summed up: (§2)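 Adjuvant-induced arthritis in rats: CFA injected into primary paw on day 0; oral dosing in 0.5% methocel once daily for 9 days starting day 9; secondary paw swelling measured; plasma levels taken 24 h after final dose; n = 7/group; 1-way ANOVA/Dunnett's vs vehicle.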

The test system of data set [11] is Rattus norvegicus. Nature of the data set: Plasma concentration in complete Freund's adjuvant-induced Sprague-Dawley rat inflammatory pain model at 0.1 mg/kg/day, po. The note with it: in vivo. Details: route oral. It counts as ADME, organism-based. Summed up: as §2
A short description of data set [12]: Oral bioavailability in C57BL/6 mouse at 20 mg/kg. The class given is ADME, organism-based. The settings on record: in vivo. Summed up: (§3)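 Overnight-fasted animals dosed po in 0.5% methocel or iv in 60% PEG 200; plasma from serial blood samples stored at -10 °C, protein-precipitated with equal volume acetonitrile/0.1% formic acid, analysed by LC/MS/MS with internal standard against spiked blank-plasma standards; Cmax from po data, half-life from iv data.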

Data set [13] in a line: Cmax in C57BL/6 mouse at 20 mg/kg, po. The class given is ADME, organism-based. The note with it: in vivo. Further details: dose 20 mg/kg, route oral. The method, boiled down:
as §3

Data set [14] is described as follows: Volume of distribution at steady state in C57BL/6 mouse at 20 mg/kg, po and 5 mg/kg, iv. The class given is ADME, organism-based. The note with it: in vivo, read-out: Vdss. Summed up:
as §3

The nature of data set [15]: Volume of distribution at steady state in Beagle dog at 5 mg/kg, po and 1 mg/kg, iv. It counts as ADME, organism-based, Canis lupus familiaris. The note with it: in vivo, read-out: Vdss. The method, boiled down: as §3
The nature of data set [16]: Oral bioavailability in cynomolgus monkey at 5 mg/kg. The class given is ADME, organism-based, Macaca fascicularis. The settings on record: in vivo. Summed up:
as §3

T3 sequence (P35408 whole entry): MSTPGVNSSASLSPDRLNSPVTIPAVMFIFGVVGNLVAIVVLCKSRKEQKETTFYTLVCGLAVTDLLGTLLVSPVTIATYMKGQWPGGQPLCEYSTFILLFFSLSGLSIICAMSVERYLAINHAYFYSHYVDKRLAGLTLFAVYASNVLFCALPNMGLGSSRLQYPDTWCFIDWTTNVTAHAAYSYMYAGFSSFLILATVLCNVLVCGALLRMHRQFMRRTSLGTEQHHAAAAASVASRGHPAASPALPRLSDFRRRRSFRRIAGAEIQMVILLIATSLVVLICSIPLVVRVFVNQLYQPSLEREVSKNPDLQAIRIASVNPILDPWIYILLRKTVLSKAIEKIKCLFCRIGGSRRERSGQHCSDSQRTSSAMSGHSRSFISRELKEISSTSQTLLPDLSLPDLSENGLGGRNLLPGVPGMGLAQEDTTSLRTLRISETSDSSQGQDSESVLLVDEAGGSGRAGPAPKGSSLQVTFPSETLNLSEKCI
Chain of Prostaglandin E2 receptor EP2 subtype (Homo sapiens, UniProt P43116) (P43116 whole entry): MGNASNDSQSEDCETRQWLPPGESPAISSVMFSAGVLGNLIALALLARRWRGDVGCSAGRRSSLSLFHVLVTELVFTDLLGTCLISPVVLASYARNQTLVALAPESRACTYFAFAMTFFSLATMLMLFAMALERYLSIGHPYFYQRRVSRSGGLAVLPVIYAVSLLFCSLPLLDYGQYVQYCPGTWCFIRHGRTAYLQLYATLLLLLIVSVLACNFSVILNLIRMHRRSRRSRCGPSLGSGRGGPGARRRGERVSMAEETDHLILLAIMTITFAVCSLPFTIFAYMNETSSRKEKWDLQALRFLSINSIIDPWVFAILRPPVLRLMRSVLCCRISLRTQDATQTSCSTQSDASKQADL
Chain of Prostacyclin receptor (P43119 whole entry): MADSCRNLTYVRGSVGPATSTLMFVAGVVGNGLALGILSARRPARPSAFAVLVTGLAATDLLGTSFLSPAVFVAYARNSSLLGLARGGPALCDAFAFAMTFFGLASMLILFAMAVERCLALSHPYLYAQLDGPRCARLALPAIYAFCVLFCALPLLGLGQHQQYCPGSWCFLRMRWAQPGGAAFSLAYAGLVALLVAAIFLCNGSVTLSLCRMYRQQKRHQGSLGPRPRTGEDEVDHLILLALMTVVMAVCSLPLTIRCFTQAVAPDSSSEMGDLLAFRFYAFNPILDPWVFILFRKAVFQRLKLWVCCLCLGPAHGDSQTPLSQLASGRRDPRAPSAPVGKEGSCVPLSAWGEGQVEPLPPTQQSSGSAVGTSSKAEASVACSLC

In the case of `Cc1sc(C)c(C(=O)NC2(c3ccc(C(=O)O)cc3)CC2)c1Cc1ccc(C(F)(F)F)cc1`, the Ki in [1] was 5.9 µM; in data set [2], over 7.9 µM; in data set [3], over 22 µM; in data set [4], over 6.8 µM; in data set [6] it was over 29 µM; in data set [7], 7.2 µM. The same compound returned an inhibition constant Ki in data set [8] of 3.3 µM. For the same compound, the values for the IC50 in [5] and in [9] were 0.0025 µM and 0.011 µM, respectively. Further, the outcome in data set [10] was Active. In addition, the concentration in data set [11] is 4 nM. Moreover, the bioavailability in [12] stood at 21%; in [16], 18%. Also, the concentration in data set [13] peaked (Cmax) at 1400 nM. For the same compound, the Vd in [14] was found to be 7.6 L/kg; in data set [15] it was 0.91 L/kg.
